Active and inactive are the calls of the source. The rule behind the calls is not given here. Where only a bound is given, the exact number is not on record here.

For assay [1], the target named is T1, Protein arginine N-methyltransferase 9 (Homo sapiens) (UniProt Q6P2P2).
T1 sequence (whole entry): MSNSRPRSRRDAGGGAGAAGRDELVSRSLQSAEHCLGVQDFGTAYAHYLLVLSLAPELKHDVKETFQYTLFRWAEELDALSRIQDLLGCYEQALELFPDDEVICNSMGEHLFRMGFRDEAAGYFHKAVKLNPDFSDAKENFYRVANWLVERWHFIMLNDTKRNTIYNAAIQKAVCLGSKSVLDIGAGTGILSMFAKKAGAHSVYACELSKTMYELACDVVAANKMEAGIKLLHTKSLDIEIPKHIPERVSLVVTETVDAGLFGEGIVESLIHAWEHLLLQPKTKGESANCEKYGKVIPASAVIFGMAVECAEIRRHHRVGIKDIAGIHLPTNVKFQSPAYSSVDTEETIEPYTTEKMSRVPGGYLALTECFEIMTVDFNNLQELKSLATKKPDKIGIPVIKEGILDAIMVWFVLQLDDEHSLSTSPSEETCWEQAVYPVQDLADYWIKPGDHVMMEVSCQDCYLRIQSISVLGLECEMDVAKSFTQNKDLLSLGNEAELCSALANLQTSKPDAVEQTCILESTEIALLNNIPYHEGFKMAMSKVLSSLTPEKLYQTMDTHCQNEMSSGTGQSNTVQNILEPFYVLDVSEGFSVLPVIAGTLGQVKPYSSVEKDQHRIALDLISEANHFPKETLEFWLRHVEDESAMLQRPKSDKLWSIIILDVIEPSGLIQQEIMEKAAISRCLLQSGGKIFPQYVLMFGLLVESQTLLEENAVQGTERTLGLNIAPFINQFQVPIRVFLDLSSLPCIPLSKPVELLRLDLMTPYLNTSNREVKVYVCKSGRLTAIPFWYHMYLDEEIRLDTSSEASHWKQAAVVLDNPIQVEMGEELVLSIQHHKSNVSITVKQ
As to the kind of experiment: Inhibition of human PRMT9 using (3H) methylated biotin labelled peptide as substrate in presence of 3H-SAM by scintillation proximity assay. In short, it runs like this:
(§1)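 Scintillation proximity assay: 3H-SAM as methyl donor, with non-tritiated SAM added when needed. The 3H-methylated biotinylated peptide is captured on streptavidin/scintillant-coated plates and read as counts per minute. IC50 comes from compound titration under balanced conditions, with substrate and cofactor at their Km values. Run in triplicate, mean ± SD. Ki is derived from IC50. A lower enzyme level (5 nM) is used for some potent compounds.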

The target of assay [2] is T2, Histone-arginine methyltransferase CARM1 (Homo sapiens) (UniProt Q86X55).
T2 sequence (whole entry): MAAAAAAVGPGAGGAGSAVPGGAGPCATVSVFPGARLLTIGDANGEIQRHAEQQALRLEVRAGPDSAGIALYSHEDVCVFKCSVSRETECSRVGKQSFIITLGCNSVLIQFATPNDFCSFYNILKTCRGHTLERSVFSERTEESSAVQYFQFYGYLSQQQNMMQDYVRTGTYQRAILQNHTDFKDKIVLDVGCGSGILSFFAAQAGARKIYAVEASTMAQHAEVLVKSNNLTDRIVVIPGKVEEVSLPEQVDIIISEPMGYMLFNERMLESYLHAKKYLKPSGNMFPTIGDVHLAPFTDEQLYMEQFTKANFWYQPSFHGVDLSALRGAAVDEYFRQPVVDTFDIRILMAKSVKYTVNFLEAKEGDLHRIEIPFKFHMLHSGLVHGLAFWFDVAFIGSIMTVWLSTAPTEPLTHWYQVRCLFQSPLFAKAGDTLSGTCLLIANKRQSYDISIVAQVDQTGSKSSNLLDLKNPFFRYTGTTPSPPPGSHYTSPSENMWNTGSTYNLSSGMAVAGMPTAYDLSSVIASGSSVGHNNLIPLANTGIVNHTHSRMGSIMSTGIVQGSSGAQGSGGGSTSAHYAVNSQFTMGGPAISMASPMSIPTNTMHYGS
As to the kind of experiment: (§2) Inhibition of human PRMT4 using (3H) methylated biotin labelled peptide as substrate in presence of 3H-SAM by scintillation proximity assay. Summed up: (§3)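 Scintillation proximity assay: 3H-SAM as methyl donor, with non-tritiated SAM added when needed. The 3H-methylated biotinylated peptide is captured on streptavidin/scintillant-coated plates and read as counts per minute. IC50 comes from compound titration under balanced conditions, with substrate and cofactor at their Km values. Run in triplicate, mean ± SD. Ki is derived from IC50.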
(In general: SPA uses beads or plates that emit light when radiolabelled molecules are held near them.)

In assay [3] the target is T3, Protein arginine N-methyltransferase 6 (Homo sapiens, UniProt Q96LA8). As to the kind of experiment: Inhibition of human PRMT6 using (3H) methylated biotin labelled peptide as substrate in presence of 3H-SAM by scintillation proximity assay.
Assay [4] deals with T4, Protein arginine N-methyltransferase 1 (Homo sapiens, UniProt Q99873). As to the kind of experiment: Inhibition of PRMT1 in human MCF7 cells assessed as decrease in H4R3me2a level incubated for 48 hrs by Western blotting analysis. Format: cell-based. (In general: A western blot detects proteins with antibodies after separation by electrophoresis.)
Target sequence in this assay (Q99873 whole entry, looked up): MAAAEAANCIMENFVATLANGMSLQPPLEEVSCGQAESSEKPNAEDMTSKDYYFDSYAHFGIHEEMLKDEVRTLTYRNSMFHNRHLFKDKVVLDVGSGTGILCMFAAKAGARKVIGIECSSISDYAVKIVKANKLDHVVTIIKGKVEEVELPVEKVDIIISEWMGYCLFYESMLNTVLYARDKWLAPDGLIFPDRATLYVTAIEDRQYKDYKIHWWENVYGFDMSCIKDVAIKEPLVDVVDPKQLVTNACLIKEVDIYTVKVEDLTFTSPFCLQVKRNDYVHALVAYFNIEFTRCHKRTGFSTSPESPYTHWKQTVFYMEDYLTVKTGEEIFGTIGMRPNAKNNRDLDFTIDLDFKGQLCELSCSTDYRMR
Assay [5] addresses T4, Protein arginine N-methyltransferase 1. As to the kind of experiment: Inhibition of human PRMT1 using (3H) methylated biotin labelled peptide as substrate in presence of 3H-SAM by scintillation proximity assay.
Assay [6] deals with T5, Protein arginine N-methyltransferase 7 (Homo sapiens) (UniProt Q9NVM4).
T5 sequence (whole entry): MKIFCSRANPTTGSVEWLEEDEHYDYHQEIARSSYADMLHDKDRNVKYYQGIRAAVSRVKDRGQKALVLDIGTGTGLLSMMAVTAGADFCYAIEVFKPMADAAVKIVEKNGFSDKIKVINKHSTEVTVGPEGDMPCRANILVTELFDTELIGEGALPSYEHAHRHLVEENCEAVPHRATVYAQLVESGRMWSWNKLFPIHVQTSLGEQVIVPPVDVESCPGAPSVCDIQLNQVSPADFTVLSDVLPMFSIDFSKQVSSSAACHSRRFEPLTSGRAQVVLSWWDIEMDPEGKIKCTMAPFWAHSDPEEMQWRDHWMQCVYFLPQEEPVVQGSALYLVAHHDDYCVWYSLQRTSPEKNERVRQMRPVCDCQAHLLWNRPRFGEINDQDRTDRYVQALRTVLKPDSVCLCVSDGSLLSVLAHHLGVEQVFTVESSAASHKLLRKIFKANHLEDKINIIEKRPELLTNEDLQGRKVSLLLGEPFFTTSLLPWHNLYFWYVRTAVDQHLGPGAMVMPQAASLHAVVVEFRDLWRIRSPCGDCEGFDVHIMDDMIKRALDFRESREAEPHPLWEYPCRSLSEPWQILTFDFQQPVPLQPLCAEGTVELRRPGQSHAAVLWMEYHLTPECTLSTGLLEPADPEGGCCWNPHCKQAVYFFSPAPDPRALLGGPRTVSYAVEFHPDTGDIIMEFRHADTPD
As to the kind of experiment: Inhibition of human PRMT7 using (3H) methylated biotin labelled peptide as substrate in presence of 3H-SAM by scintillation proximity assay. Summed up: as §1

For assay [7], the target named is T6, Protein arginine N-methyltransferase 8 (Homo sapiens, UniProt Q9NR22). As to the kind of experiment: Inhibition of human PRMT8 using (3H) methylated biotin labelled peptide as substrate in presence of 3H-SAM by scintillation proximity assay. In short, it runs like this: as §1
The target of assay [8] is T7, Protein arginine N-methyltransferase 3 (Homo sapiens, UniProt O60678). As to the kind of experiment: Inhibition of human PRMT3 using (3H) methylated biotin labelled peptide as substrate in presence of 3H-SAM by scintillation proximity assay.
In assay [9] the target is Protein arginine N-methyltransferase 5 (Homo sapiens) (UniProt O14744). As to the kind of experiment: Inhibition of human PRMT5 using (3H) methylated biotin labelled peptide as substrate in presence of 3H-SAM by scintillation proximity assay. Summed up:
as §1

For assay [10], the target named is T8, Histone-arginine methyltransferase CARM1 (Homo sapiens, UniProt Q86X55).
T8 sequence (Q86X55 whole entry): T2 sequence (whole entry)
Described as §2. Summed up: as §3

Assay [11] deals with T4, Protein arginine N-methyltransferase 1. As to the kind of experiment: Binding affinity to human PRMT1 assessed as inhibition constant using (3H) methylated biotin labelled peptide as substrate in presence of 3H-SAM by scintillation proximity assay.
Target sequence in this assay (Q99873 whole entry): as the sequence (Q99873 whole entry, looked up) above
Assay [12] concerns the target T8, Histone-arginine methyltransferase CARM1. As to the kind of experiment: Binding affinity to human PRMT4 assessed as inhibition constant using (3H) methylated biotin labelled peptide as substrate in presence of 3H-SAM by scintillation proximity assay.
The target in assay [13] is T7, Protein arginine N-methyltransferase 3. As to the kind of experiment: Binding affinity to human PRMT3 assessed as inhibition constant using (3H) methylated biotin labelled peptide as substrate in presence of 3H-SAM by scintillation proximity assay.
Target sequence in this assay (O60678 whole entry): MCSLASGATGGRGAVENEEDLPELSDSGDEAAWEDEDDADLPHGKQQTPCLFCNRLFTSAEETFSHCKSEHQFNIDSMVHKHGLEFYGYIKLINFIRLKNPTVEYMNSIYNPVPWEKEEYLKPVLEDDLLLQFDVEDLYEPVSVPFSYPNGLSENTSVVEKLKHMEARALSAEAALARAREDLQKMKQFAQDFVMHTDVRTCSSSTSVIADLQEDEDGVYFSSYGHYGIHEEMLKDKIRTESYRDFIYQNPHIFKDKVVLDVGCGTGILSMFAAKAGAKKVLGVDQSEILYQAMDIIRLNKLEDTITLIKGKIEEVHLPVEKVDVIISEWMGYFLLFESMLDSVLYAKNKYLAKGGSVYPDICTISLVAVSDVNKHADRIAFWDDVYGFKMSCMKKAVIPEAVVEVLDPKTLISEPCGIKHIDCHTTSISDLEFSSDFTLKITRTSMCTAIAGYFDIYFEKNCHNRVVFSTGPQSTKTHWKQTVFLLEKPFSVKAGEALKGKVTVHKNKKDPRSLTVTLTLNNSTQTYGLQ
In assay [14] the target is T3, Protein arginine N-methyltransferase 6. As to the kind of experiment: Binding affinity to human PRMT6 assessed as inhibition constant using (3H) methylated biotin labelled peptide as substrate in presence of 3H-SAM by scintillation proximity assay. Summed up: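 Scintillation proximity assay with 3H-SAM as methyl donor, topped up with unlabelled SAM when needed. The methylated biotinylated peptide was captured on streptavidin/scintillant-coated plates and counted as cpm. IC50 came from compound titration at Km concentrations of both peptide substrate and SAM, in triplicate, reported as mean ± SD. Ki was calculated from IC50.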
Target sequence in this assay (Q96LA8 whole entry): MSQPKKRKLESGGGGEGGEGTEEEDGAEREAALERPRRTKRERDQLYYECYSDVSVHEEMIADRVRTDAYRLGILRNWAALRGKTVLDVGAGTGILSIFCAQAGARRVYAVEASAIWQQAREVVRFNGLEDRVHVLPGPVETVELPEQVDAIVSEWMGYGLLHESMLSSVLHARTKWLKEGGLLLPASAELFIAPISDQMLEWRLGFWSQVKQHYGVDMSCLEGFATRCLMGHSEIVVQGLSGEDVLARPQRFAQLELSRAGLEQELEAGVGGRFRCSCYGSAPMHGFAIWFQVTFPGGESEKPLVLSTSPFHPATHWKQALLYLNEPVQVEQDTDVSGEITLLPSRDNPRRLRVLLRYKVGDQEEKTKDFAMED

Assay [15] addresses T6, Protein arginine N-methyltransferase 8. As to the kind of experiment: Binding affinity to human PRMT8 assessed as inhibition constant using (3H) methylated biotin labelled peptide as substrate in presence of 3H-SAM by scintillation proximity assay. In short, it runs like this:
as §1
Target sequence in this assay (Q9NR22 whole entry): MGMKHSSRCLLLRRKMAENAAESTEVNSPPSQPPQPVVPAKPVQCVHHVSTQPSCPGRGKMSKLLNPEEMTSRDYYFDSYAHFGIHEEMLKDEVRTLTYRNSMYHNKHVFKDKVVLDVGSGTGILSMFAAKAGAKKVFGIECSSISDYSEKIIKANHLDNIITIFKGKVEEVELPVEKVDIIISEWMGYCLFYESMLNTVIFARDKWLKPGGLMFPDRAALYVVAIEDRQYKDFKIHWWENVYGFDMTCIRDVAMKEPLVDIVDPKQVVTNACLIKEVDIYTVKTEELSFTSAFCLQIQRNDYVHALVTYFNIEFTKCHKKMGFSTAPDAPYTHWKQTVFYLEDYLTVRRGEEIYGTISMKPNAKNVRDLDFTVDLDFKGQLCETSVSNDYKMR

Protein arginine N-methyltransferase 5 (Homo sapiens), sequence (O14744 whole entry): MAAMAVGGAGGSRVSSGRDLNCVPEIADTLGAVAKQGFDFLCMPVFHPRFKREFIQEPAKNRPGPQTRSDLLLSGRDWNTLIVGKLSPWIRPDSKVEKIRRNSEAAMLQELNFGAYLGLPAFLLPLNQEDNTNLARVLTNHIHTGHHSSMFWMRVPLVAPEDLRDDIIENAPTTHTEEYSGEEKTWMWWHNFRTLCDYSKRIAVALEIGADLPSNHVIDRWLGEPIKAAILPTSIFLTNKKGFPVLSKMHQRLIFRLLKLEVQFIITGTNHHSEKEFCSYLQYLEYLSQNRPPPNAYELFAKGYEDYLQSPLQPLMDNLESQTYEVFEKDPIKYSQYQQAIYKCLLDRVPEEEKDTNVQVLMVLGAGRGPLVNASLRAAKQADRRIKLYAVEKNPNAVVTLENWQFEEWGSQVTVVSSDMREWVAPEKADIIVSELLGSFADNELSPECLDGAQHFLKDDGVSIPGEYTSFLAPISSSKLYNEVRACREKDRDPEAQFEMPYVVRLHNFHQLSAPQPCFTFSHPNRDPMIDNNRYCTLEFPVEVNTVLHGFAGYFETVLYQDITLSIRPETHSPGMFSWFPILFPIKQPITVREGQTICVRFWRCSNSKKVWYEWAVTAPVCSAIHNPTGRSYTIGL

Turning to `CC(C)Oc1ccc(-c2c[nH]cc2CN(C)CC(N)=O)cc1`, the inhibition entry in assay [1], in assay [2], in assay [3], in [4], in assay [5] and in assay [6] was “inactive” in each case. The inhibition result in assay [7], in assay [8] and in assay [9] was “inactive” in each case.
With `CN(CCN)Cc1n[nH]nc1-c1cccc(C(F)(F)F)c1`, the inhibition entry in assay [1], in [6] and in [9] was “inactive” throughout. In addition, the half-maximal inhibitory concentration (IC50) was more than 75000 nM in [10]; 230 nM in assay [3]; more than 20000 nM in [5]; 3000 nM in assay [7]; more than 100000 nM in [8]. Moreover, the Ki in assay [11] is more than 10000 nM; in [12], more than 37500 nM; in assay [13] it was more than 50000 nM; in assay [14] it was 110 nM; in assay [15], 1500 nM.
With `CC(C)Oc1ccc(-c2c[nH]cc2CN(C)CCO)cc1`, the inhibition entry in [1], in [2], in assay [3], in [4], in assay [5] and in assay [6] was “inactive” each time. In addition, the inhibition entry in assay [7], in assay [8] and in assay [9] was “inactive” each time.
In the case of `CC(C)Oc1ccc(-c2c[nH]cc2C(=O)N(C)CCN)cc1`, the inhibition entry in [1], in [2], in assay [3], in assay [4], in assay [5] and in assay [6] was “inactive” in each case. Further, the inhibition entry in assay [7], in [8] and in assay [9] was “inactive” each time.
As for `CN(CCN)Cc1c[nH]cc1-c1cccc(C(F)(F)F)c1`, the inhibition entry in [1], in assay [6] and in assay [9] was “inactive” throughout. Also, the half-maximal inhibitory concentration (IC50) in assay [3] came to 9 nM; in [7] it was 42 nM. The Ki in assay [14] was 3 nM; in assay [15] it was 17 nM.

One may read the IC50 as the midpoint of a concentration-inhibition curve. As usually defined, the Ki is the dissociation constant of the complex between target and ligand, obtained from inhibition or displacement.

Source of the values: ChEMBL document CHEMBL5715953, “A Potent, Selective, and Cell-Active Inhibitor of Human Type I Protein Arginine Methyltransferases” (ACS Chem Biol, 2016).
